Data from ChEMBL document CHEMBL3864163, “I. Discovery of a novel series of CXCR3 antagonists. Multiparametric optimization of N,N-disubstituted benzylamines” (Bioorg Med Chem Lett, 2016).

Legend:
[1] = target: T1, C-X-C chemokine receptor type 3 (Homo sapiens) (UniProt P49682); experiment: Displacement of [125I]-CXCL10 from human recombinant CXCR3 transfected in Flp-In-CHO cell membranes at 10 uM after 60 mins by gamma counting method relative to control
T1 sequence (whole entry): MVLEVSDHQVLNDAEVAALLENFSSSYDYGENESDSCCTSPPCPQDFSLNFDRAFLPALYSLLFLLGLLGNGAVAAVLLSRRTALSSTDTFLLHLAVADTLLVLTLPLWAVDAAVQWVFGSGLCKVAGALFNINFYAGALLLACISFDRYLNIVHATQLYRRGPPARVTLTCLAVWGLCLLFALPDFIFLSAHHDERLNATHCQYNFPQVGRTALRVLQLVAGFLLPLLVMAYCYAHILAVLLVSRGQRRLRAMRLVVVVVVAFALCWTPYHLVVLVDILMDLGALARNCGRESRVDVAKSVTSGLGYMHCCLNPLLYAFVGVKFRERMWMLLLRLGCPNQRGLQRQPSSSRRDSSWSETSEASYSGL

[2] = Metabolic stability in mouse liver microsomes assessed as parent compound remaining in presence of NADPH by LC-MS/MS method; assay type: ADME
Summary of the method: (§1)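 Compound incubated with liver microsomes (human or mouse) plus NADPH at 37 °C. Loss of parent was followed by LC-MS-MS and reported as percent. Stability bands: low <40%, medium 40–60%, high >60%.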

[3] = target: T2, Alpha-2A adrenergic receptor (Homo sapiens) (UniProt P08913); experiment: Displacement of [3H]RX 821002 from recombinant human alpha 2A adrenergic receptor expressed in CHO cells at 10 uM after 60 mins by scintillation counting method relative to control; assay type: cell-based
T2 sequence (whole entry): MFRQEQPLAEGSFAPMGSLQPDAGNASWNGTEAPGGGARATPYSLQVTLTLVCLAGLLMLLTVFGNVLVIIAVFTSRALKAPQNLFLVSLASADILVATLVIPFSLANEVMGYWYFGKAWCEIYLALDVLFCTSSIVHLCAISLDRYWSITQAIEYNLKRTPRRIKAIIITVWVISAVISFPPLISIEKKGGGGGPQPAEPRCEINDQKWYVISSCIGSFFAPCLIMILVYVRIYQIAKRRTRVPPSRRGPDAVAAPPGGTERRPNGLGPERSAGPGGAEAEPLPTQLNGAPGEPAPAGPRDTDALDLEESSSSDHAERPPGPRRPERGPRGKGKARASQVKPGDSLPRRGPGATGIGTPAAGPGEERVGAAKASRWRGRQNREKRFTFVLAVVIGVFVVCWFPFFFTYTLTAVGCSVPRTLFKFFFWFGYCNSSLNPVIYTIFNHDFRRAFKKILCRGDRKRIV

[4] = Apparent permeability across human Caco2 cells after 2 hrs by LC-MS method; assay type: ADME, cell-based; conditions: Caco-2
Summary of the method: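 Caco-2 monolayers checked for integrity, then dosed alongside high- and low-permeability controls. Apical and basal samples taken at 2 h. Four transport conditions: A-B at pH 6.5/7.4 (0% or 0.5% BSA apical, 5% BSA basal), and A-B and B-A at pH 7.4/7.4 (0.5% BSA both sides). Compound quantified by LC/MS. Rapid transport defined as Papp >20 nm/s.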

[5] = target: T3, C-X-C chemokine receptor type 3 (Homo sapiens, UniProt P49682); experiment: Antagonist activity at human Galphai4qi4-coupled CXCR3A expressed in engineered CHO cells assessed as inhibition of IP-10-induced calcium mobilization by FLIPR assay; assay type: functional, cell-based
T3 sequence (P49682 whole entry): T1 sequence (whole entry)

[6] = target: T4, Alpha-1A adrenergic receptor (Homo sapiens) (UniProt P35348); experiment: Displacement of [3H]prazosin from recombinant human alpha 1A adrenergic receptor expressed in CHO cells at 10 uM after 60 mins by scintillation counting method relative to control; assay type: cell-based
T4 sequence (whole entry): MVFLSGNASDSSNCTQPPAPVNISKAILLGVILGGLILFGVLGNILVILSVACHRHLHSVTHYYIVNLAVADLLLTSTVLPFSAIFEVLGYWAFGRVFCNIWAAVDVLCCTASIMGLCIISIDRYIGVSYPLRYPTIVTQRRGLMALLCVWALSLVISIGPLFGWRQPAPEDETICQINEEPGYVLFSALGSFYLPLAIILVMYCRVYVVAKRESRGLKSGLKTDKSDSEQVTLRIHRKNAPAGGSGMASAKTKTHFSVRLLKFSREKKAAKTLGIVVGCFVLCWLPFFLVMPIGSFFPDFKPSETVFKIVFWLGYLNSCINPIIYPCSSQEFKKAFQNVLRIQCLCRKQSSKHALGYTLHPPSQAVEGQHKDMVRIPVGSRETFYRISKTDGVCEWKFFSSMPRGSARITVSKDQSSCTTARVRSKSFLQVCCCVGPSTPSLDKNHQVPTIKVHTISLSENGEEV

[7] = target: Histamine H1 receptor (Homo sapiens) (UniProt P35367); experiment: Displacement of [3H]pyrilamine from recombinant human histamine H1 receptor expressed in HEK293 cells at 10 uM after 60 mins by scintillation counting method relative to control; assay type: cell-based
[8] = target: Mu-type opioid receptor (Homo sapiens) (UniProt P35372); experiment: Displacement of [3H]DAMGO from recombinant human mu opioid receptor expressed in HEK293 cells at 10 uM after 60 mins by scintillation counting method relative to control; assay type: cell-based
[9] = target: T3, C-X-C chemokine receptor type 3; experiment: Displacement of [125I]-CXCL10 from human recombinant CXCR3 transfected in Flp-In-CHO cell membranes after 60 mins by gamma counting method
[10] = Metabolic stability in human liver microsomes assessed as parent compound remaining in presence of NADPH by LC-MS/MS method; assay type: ADME; summary of the method: as §1
[11] = target: T5, Muscarinic acetylcholine receptor M2 (Homo sapiens) (UniProt P08172); experiment: Displacement of [3H]AF-DX384 from recombinant human muscarinic M2 receptor expressed in CHO cells at 10 uM after 60 mins by scintillation counting method relative to control; assay type: cell-based
T5 sequence (whole entry): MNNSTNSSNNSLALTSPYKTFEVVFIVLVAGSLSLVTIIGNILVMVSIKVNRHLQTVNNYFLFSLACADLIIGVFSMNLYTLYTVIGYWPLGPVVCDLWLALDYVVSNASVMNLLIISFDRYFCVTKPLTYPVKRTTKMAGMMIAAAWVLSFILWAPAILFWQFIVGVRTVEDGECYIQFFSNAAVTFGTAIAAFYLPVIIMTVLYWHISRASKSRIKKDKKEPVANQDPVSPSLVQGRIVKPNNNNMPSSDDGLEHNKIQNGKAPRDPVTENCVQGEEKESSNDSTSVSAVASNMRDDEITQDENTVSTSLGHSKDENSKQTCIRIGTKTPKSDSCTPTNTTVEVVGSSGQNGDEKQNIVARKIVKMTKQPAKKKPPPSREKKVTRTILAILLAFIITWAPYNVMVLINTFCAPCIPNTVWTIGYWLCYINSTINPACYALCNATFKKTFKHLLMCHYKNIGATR

[12] = Intrinsic clearance in human hepatocytes assessed per 10^6 cells at 5 uM; assay type: ADME, cell-based, Hepatocyte
[13] = Absolute oral bioavailability in Balb/c mouse at 10 mg/kg; assay type: ADME, organism-based; conditions: in vivo
Summary of the method: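 Male Balb/c mice dosed once orally at 10 mg/kg and once intravenously at 3 mg/kg. Either 4 animals per route were profiled individually, or sparse sampling used 24 mice with 3 per time point for mean profiles. Absolute oral bioavailability was derived from the two routes.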

[14] = Chemical stability of the compound in 1:1 acetonitrile-water at pH 6.5 after 48 hrs by LC-MS method; assay type: physicochemical; conditions: buffer, pH 6.5, 48 h
[15] = target: T6, Muscarinic acetylcholine receptor M1 (Homo sapiens) (UniProt P11229); experiment: Displacement of [3H]pirenzepine from recombinant human muscarinic M1 receptor expressed in CHO cells at 10 uM after 60 mins by scintillation counting method relative to control; assay type: cell-based
T6 sequence (whole entry): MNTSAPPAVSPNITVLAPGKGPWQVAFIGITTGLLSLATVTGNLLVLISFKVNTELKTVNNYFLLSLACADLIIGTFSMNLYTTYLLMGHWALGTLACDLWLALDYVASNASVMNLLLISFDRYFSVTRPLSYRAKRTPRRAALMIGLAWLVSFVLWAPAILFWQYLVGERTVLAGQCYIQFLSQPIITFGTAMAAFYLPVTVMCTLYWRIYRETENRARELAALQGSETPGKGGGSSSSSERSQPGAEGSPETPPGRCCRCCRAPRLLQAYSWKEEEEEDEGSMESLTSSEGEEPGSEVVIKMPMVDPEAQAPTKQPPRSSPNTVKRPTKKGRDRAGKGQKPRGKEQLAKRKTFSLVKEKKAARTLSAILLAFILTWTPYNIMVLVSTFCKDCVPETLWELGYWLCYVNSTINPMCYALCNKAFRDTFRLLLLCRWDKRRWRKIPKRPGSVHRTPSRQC

Chain of Mu-type opioid receptor (Homo sapiens) (P35372 whole entry): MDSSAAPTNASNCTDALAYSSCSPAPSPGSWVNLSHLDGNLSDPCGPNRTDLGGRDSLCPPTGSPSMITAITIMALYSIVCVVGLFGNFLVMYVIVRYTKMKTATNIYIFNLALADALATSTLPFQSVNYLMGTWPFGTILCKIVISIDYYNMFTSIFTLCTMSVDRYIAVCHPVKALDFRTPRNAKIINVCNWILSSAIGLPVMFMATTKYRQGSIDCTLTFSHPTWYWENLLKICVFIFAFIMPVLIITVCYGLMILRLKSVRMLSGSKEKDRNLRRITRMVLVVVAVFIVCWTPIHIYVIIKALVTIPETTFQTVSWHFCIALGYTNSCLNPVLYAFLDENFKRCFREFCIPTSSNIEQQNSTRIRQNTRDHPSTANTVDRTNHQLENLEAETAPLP
Chain of Histamine H1 receptor (Homo sapiens) (P35367 whole entry): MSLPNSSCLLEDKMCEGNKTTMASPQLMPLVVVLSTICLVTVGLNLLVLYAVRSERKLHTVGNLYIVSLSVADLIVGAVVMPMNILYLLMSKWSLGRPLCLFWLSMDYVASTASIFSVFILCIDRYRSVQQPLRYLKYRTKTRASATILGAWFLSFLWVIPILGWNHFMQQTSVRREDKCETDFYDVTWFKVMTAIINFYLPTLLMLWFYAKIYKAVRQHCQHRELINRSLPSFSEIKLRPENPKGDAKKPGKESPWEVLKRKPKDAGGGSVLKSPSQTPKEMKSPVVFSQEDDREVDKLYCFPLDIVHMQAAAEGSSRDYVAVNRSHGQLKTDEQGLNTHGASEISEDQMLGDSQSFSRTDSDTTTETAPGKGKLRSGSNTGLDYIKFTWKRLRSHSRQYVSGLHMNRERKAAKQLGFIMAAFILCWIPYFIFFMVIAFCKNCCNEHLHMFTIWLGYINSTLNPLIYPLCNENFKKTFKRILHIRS

Row | SMILES | inhibition [1] | Stability [2] | Papp at 2 h [4] | inhibition [8] | Stability [10] | inhibition [11] | CLH [12] | bioavailability [13] | also measured
1 | COc1cc(CN(C)C(C)c2ccc3c(c2)CCO3)cc(OCCN2C(=O)CCC2=O)c1 (stereo not drawn) | 4% | – | – | – | – | – | – | – | –
2 | COc1cc(CN(C)C(C)c2ccc3c(c2)CCO3)ccc1OCCN1C(=O)CCC1=O (stereo not drawn) | – | 52% | 5.62 ×10⁻⁶ cm/s | > 65% | 53% | > 65% | – | – | inhibition [3]: > 65%; IC50 [5]: 74 nM; inhibition [6]: > 65%; inhibition [7]: > 65%; IC50 [9]: 403 nM
3 | COc1cc(CN(C[C@H]2CC[C@H](C(=O)O)CC2)C2CCc3cc(Cl)ccc32)ccc1OCCN1C(=O)CCC1=O (stereo partly drawn) | – | 78% | 8.98 ×10⁻⁶ cm/s | 63 to 64% | 66% | 0% | – | – | inhibition [6]: 52%; IC50 [9]: 24 nM
4 | Cc1cc(CN(C[C@H]2CC[C@H](C(=O)O)CC2)[C@H]2CCc3cc(Cl)ccc32)ccc1OCCN1C(=O)CCC1=O | – | 91% | 8.12 ×10⁻⁶ cm/s | 87% | 78% | 92% | 0.09 mL/h | 69% | inhibition [15]: 82%
5 | COc1cc(CN(C[C@H]2CC[C@H](C(=O)O)CC2)C(C)c2ccc3c(c2)CCO3)ccc1OCCN1C(=O)CSC1=O (stereo partly drawn) | – | 73% | 2.93 ×10⁻⁶ cm/s | 94% | 73% | 72% | – | – | –
6 | Cc1cc(CN(C[C@H]2CC[C@H](C(=O)O)CC2)[C@@H](C)c2ccc(Cl)cc2)ccc1OCCN1C(=O)CCC1=O | – | 87% | 19.5 ×10⁻⁶ cm/s | – | 73% | 97% | 0.138 mL/h | 93.5% | inhibition [6]: 71%
7 | CC(c1ccc2c(c1)CCO2)N(C)Cc1ccc2c(c1)OC[C@H](CN1C(=O)CCC1=O)O2 (stereo partly drawn) | 36% | – | – | – | – | – | – | – | –
8 | COc1cc(CN(C)C(C)c2ccc3c(c2)CCO3)ccc1OCN1C(=O)CCC1=O (stereo not drawn) | 8% | – | – | – | – | – | – | – | –
9 | Cc1cc(CN(C[C@H]2CC[C@H](C(=O)O)CC2)[C@@H](C)c2ccc(Cl)cc2)ccc1OCCN1C(=O)CN(C)C1=O | – | 100% | 15.7 ×10⁻⁶ cm/s | – | 63% | – | 0.234 mL/h | 63.3% | IC50 [9]: 99 nM

Further lines, with some results ahead:

Row | inhibition [1] | Stability [2] | Papp at 2 h [4] | inhibition [8] | Stability [10] | inhibition [11] | CLH [12] | bioavailability [13] | SMILES | also measured
10 | 15% | – | – | – | – | – | – | – | COc1cc(CN(C)C(C)c2ccc3c(c2)CCO3)cc(OCCCN2C(=O)CCC2=O)c1 (stereo not drawn) | –
11 | – | 76% | 8.01 ×10⁻⁶ cm/s | – | 62% | – | 0.159 mL/h | 26.7% | COc1cc(CN(C[C@H]2CC[C@H](C(=O)O)CC2)[C@@H](C)c2ccc(Cl)cc2)ccc1OCCn1c(=O)ccn(C)c1=O | –
12 | – | 93% | 1.16 ×10⁻⁶ cm/s | – | 88% | – | – | – | COc1cc(CN(C[C@H]2CC[C@H](C(=O)O)CC2)C(C)c2ccc3c(c2)CCO3)ccc1OCCN1C(=O)COC1=O (stereo partly drawn) | Stability [14]: Unstable
13 | – | 81% | 2.97 ×10⁻⁶ cm/s | – | 73% | 16% | 0.031 mL/h | 47% | COc1cc(CN(C[C@H]2CC[C@H](C(=O)O)CC2)[C@H]2CCc3c2ccc(Cl)c3F)ccc1OCCN1C(=O)CCC1=O | –
14 | – | 96% | 8.02 ×10⁻⁶ cm/s | – | 94% | 37% | 0.069 mL/h | – | CCc1cc(CN(C[C@H]2CC[C@H](C(=O)O)CC2)[C@H]2CCc3cc(Cl)ccc32)ccc1OCCN1C(=O)CCC1=O | –
15 | – | 79% | 7.52 ×10⁻⁶ cm/s | 43% | 70% | – | 0.112 mL/h | 24% | COc1cc(CN(C[C@H]2CC[C@H](C(=O)O)CC2)[C@H]2CCc3cc(Cl)ccc32)ccc1OCCN1C(=O)CCC1=O | inhibition [6]: 25%
16 | 18% | – | – | – | – | – | – | – | COc1ccc(CN(C)C(C)c2ccc3c(c2)CCO3)cc1OCCN1C(=O)CCC1=O (stereo not drawn) | –
17 | 39% | – | – | – | – | – | – | – | COc1cc(CN(C)C(C)c2ccc3c(c2)CCO3)ccc1OCCCN1C(=O)CCC1=O (stereo not drawn) | –
18 | – | 91% | 5.28 ×10⁻⁶ cm/s | 74% | 91% | – | – | 13.3% | COc1cc(CN(C[C@H]2CC[C@H](C(=O)O)CC2)[C@@H](C)c2ccc(Cl)cc2)ccc1OCCN1C(=O)CCC1=O | –
19 | – | 87% | 2.22 ×10⁻⁶ cm/s | 78% | 70% | 99% | – | 4.1% | Cc1cc(CN(C[C@H]2CC[C@H](C(=O)O)CC2)C(C)c2ccc3c(c2)CCO3)ccc1OCCN1C(=O)CCC1=O (stereo partly drawn) | –
20 | 7% | – | – | – | – | – | – | – | CC(c1ccc2c(c1)CCO2)N(C)Cc1ccc2c(c1)OCCN2CCN1C(=O)CCC1=O (stereo not drawn) | –
